Experimental data reported in ChEMBL document CHEMBL1135917, “Human somatostatin receptor specificity of backbone-cyclic analogues containing novel sulfur building units” (J Med Chem, 2002).
*1 amine or outer side, *2 acyl side, *3 side chain or, on linkers, in order; H or OH if unused. Where a SMILES comes first, the peptide text is derived from it. Bridges are numbered along the chain shown (N, C = ends). [ ]: non-standard residue; d: D form. N(2-mercaptoethyl)Gly = O=C(CN(CCS[*:3])[*:1])[*:2]

Columns and labels:
[1] = molecular target: Somatostatin receptor type 2 (Homo sapiens, UniProt P30874); test: Binding affinity of human Somatostatin receptor type 2 (hsst2) by the displacement of [125I]- Tyr11 somatostatin-14 in CHO-K1 cells; assay type: cell-based
Method in brief: (§1)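 Membranes from CHO-K1 cells stably expressing each cloned human receptor, prepared in 50 mM Tris-HCl pH 7.8 with EGTA, MgCl2 and protease inhibitors. Membranes (0.2 or 0.4 mg/mL protein, receptor-dependent) incubated with 125I-Tyr11 somatostatin-14 for 45 min at room temperature. Nonspecific binding taken with […] somatostatin. Bound ligand separated by GF/C filtration and counted. Triplicate wells, at least two experiments. IC50 taken from inhibition curves, mean ± SEM.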

[2] = molecular target: Somatostatin receptor type 1 (Homo sapiens, UniProt P30872); test: Binding affinity of human Somatostatin receptor type 1 (hsst1) by the displacement of [125I]- Tyr11 somatostatin-14 in CHO-K1 cells.; assay type: cell-based; method in brief: as §1
[3] = molecular target: Somatostatin receptor type 3 (Homo sapiens, UniProt P32745); test: Binding affinity of human Somatostatin receptor type 3 (hsst3) by the displacement of [125I]- Tyr11 somatostatin-14 in CHO-K1 cells; assay type: cell-based; method in brief: as §1
[4] = molecular target: Somatostatin receptor type 4 (Homo sapiens, UniProt P31391); test: Binding affinity of human Somatostatin receptor type 4 (hsst4) by the displacement of [125I]- Tyr11 somatostatin-14 in CHO-K1 cells; assay type: cell-based; method in brief: as §1
[5] = molecular target: Somatostatin receptor type 5 (Homo sapiens, UniProt P35346); test: Binding affinity of human Somatostatin receptor type 5 (hsst5) by the displacement of [125I]- Tyr11 somatostatin-14 in CHO-K1 cells; assay type: cell-based; method in brief: as §1
[6] = Half life in renal homogenate; assay type: ADME, tissue-based
Method in brief: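 Peptides at 0.4 mg/mL final were incubated in rat renal homogenate at 37 °C for up to 4 h. Samples were taken at several time points. The fraction of intact peptide was measured by HPLC from the loss of major-peak area.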

Sequence of Somatostatin receptor type 5 (P35346 whole entry): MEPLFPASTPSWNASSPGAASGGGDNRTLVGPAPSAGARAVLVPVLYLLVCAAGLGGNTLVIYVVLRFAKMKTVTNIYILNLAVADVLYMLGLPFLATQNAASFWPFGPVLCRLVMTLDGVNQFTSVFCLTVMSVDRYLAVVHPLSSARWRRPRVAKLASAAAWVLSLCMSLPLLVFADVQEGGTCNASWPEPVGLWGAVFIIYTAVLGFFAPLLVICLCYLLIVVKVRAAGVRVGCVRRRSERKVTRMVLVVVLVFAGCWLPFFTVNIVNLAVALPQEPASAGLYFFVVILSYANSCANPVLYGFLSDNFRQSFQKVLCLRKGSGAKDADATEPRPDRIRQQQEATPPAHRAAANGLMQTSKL
Sequence of Somatostatin receptor type 4 (P31391 whole entry): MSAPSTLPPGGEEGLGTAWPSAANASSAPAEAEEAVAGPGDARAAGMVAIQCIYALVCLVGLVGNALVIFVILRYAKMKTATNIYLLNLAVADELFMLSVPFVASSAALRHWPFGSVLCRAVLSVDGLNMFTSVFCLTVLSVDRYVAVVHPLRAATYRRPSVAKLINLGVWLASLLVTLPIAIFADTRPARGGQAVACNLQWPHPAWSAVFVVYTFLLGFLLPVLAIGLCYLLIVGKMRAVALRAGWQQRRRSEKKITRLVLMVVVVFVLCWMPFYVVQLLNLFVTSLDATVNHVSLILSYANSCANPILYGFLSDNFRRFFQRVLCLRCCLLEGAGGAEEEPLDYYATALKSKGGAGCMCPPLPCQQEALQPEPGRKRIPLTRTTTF
Sequence of Somatostatin receptor type 2 (P30874 whole entry): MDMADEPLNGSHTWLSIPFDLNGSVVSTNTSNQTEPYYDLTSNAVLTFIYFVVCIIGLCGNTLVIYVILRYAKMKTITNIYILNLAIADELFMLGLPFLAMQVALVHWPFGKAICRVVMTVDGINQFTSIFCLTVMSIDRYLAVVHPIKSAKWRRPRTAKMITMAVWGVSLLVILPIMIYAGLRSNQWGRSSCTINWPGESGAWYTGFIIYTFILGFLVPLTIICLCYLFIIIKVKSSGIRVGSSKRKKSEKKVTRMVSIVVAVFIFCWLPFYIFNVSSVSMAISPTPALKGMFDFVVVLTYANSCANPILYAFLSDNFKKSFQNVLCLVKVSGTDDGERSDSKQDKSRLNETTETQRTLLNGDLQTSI
Sequence of Somatostatin receptor type 1 (P30872 whole entry): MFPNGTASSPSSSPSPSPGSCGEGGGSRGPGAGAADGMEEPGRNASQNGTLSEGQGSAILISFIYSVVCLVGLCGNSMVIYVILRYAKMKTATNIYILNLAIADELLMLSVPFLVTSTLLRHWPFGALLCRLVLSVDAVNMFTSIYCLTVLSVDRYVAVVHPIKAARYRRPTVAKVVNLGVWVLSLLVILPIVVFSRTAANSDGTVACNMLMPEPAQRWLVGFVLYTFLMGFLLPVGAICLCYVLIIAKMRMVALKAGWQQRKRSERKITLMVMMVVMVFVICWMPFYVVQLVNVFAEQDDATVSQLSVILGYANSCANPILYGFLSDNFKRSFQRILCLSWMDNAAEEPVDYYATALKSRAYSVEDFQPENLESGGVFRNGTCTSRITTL
Sequence of Somatostatin receptor type 3 (P32745 whole entry): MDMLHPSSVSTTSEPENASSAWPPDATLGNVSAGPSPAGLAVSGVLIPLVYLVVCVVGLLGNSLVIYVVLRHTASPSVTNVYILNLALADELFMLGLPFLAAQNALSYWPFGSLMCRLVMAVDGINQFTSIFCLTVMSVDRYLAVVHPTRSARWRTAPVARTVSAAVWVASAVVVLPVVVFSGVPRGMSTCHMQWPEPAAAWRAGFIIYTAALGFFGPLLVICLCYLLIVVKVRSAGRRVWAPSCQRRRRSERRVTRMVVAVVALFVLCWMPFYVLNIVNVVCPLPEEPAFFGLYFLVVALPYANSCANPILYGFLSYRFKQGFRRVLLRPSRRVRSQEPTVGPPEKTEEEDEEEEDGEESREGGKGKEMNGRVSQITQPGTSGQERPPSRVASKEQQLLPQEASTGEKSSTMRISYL

Row | Structure (SMILES) | IC50 [1] [nM] | IC50 [2] [nM] | IC50 [3] [nM] | IC50 [4] [nM] | IC50 [5] [nM] | IC50 ([1]; cho-k1) [nM] | IC50 ([2]; cho-k1) [nM] | IC50 ([5]; cho-k1) [nM] | IC50 ([3]; cho-k1) [nM] | IC50 ([4]; cho-k1) [nM] | half-life [6] [h]
1 | C[C@@H](O)[C@@H]1NC(=O)[C@H](CCCCN)NC(=O)[C@@H](Cc2c[nH]c3ccccc23)NC(=O)[C@H](Cc2c[nH]c3ccccc23)NC(=O)[C@H](Cc2ccccc2)NC(=O)CSSCCN(CC(N)=O)C(=O)[C@H](Cc2ccccc2)NC1=O | 28.7 | > 1000 | 15.6 | > 100 | – | – | – | – | – | – | –
2 | C[C@@H](O)[C@@H]1NC(=O)[C@H](CCCCN)NC(=O)[C@@H](Cc2c[nH]c3ccccc23)NC(=O)[C@H](Cc2c[nH]c3ccccc23)NC(=O)[C@H](Cc2ccccc2)NC(=O)CCSSCCN(CC(N)=O)C(=O)[C@H](Cc2ccccc2)NC1=O | 1.3 | > 1000 | > 100 | > 100 | 2.8 | – | – | – | – | – | –
3 | C[C@@H](O)[C@@H]1NC(=O)[C@H](CCCCN)NC(=O)[C@@H](Cc2c[nH]c3ccccc23)NC(=O)[C@H](Cc2c[nH]c3ccccc23)NC(=O)[C@H](Cc2ccccc2)NC(=O)CCCNC(=O)CCCN(CC(N)=O)C(=O)[C@H](Cc2ccccc2)NC1=O | 3 | > 1000 | > 100 | 7 | 1 | – | – | – | – | – | –
4 | C[C@@H](O)[C@@H]1NC(=O)[C@H](CCCCN)NC(=O)[C@@H](Cc2c[nH]c3ccccc23)NC(=O)[C@H](Cc2c[nH]c3ccccc23)NC(=O)[C@H](Cc2ccccc2)NC(=O)CNCCSSCCN(CC(N)=O)C(=O)[C@H](Cc2ccccc2)NC1=O | 4.1 | > 1000 | > 100 | 49.5 | 7.8 | – | – | – | – | – | –
5 | C[C@@H](O)[C@@H]1NC(=O)[C@@H](CCCCN)NC(=O)[C@@H](Cc2c[nH]c3ccccc23)NC(=O)[C@@H](Cc2c[nH]c3ccccc23)NC(=O)[C@H](Cc2ccccc2)NC(=O)CN(C(=O)[C@@H](N)Cc2ccccc2)CCSSCCN(CC(N)=O)C(=O)[C@@H](Cc2ccccc2)NC1=O | – | – | – | – | – | 2.5 | > 1000 | 18.2 | > 100 | > 100 | –
6 | C[C@@H](O)[C@@H]1NC(=O)[C@@H](CCCCN)NC(=O)[C@@H](Cc2c[nH]c3ccccc23)NC(=O)[C@@H](Cc2c[nH]c3ccccc23)NC(=O)[C@H](Cc2ccccc2)NC(=O)C(NC(=O)[C@@H](N)Cc2ccccc2)CSSCCN(CC(N)=O)C(=O)[C@@H](Cc2ccccc2)NC1=O (stereo not given in full) | – | – | – | – | – | 12.8 | > 1000 | 4.5 | > 100 | 35.9 | –
7 | C[C@@H](O)[C@@H]1NC(=O)[C@H](CCCCN)NC(=O)[C@@H](Cc2c[nH]c3ccccc23)NC(=O)[C@H](Cc2c[nH]c3ccccc23)NC(=O)[C@H](Cc2ccccc2)NC(=O)[C@@H](N)CSSCCN(CC(N)=O)C(=O)[C@H](Cc2ccccc2)NC1=O (H-CFW[dW]KTF[N(2-mercaptoethyl)Gly]-NH2; disulfide 1-8) | 5.2 | > 1000 | 40.7 | 41.1 | 1.2 | – | – | – | – | – | 3
